From ChEMBL document CHEMBL3877263, “Synthesis and in vitro characterization of novel fluorinated derivatives of the translocator protein 18 kDa ligand CfO-DPA-714” (Eur J Med Chem, 2017)

Tests used:
[1] = molecular target: Translocator protein (Rattus norvegicus, UniProt P16257); test: Displacement of [3H]PK11195 from TSPO in rat heart membranes after 15 mins by scintillation counting method; type: cell membranes, Membrane
[2] = species on record: Rattus norvegicus; test: Displacement of [3H]flunitrazepam from CBR in rat cerebral cortex membranes at 1 uM relative to control; type: cell membranes; details: Membrane
[3] = n-Octanol-buffer partition coefficient, log D of the compound at pH 7.4 by HPLC method; type: physicochemical
[4] = Intrinsic clearance in human hepatic microsomes assessed per mg protein up to 30 mins in presence of NADPH by UPLC-MS method; type: ADME; details: liver microsomes, read-out: CLH
Method in brief: (§1)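 Hepatic microsomes (male CD1 mouse, male Sprague-Dawley rat, or pooled human) at 0.25 mg/mL protein, substrate 0.5 µM, 1 mM NADPH; samples at 0, 5, 10, 20, 30 min, quenched with 1 volume CH3CN, centrifuged, supernatant by UPLC/HRMS. % remaining vs T0 (analyte/internal standard ratio); k from ln(% stability) vs time; InC = k/protein concentration × 1000.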

[5] = Intrinsic clearance in Sprague-Dawley rat hepatic microsomes assessed per mg protein up to 30 mins in presence of NADPH by UPLC-MS method; type: ADME; details: liver microsomes, read-out: CLH; method in brief: as §1
[6] = Intrinsic clearance in CD1 mouse hepatic microsomes assessed per mg protein up to 30 mins in presence of NADPH by UPLC-MS method; type: ADME; details: liver microsomes, read-out: CLH; method in brief: as §1

Translocator protein, sequence (P16257 whole entry, looked up): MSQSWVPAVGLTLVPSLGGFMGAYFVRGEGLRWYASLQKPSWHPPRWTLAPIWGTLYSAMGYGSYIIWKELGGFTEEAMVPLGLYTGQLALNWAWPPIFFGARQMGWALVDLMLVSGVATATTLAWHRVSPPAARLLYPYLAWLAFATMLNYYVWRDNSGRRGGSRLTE

Structure (SMILES)	Ki [1] [nM]	inhibition [2] [%]	logD [3]	microsomal CLint [4] [µL/min/mg]	microsomal CLint [5] [µL/min/mg]	microsomal CLint [6] [µL/min/mg]
Cc1cc(C)n2nc(-c3ccc(CCCF)cc3)c(CC(=O)N3CCNCC3)c2n1	260	0	0.87			
CCN(CC)C(=O)Cc1c(-c2ccc(CCCF)cc2)nn2c(C)cc(C)nc12		0	3.51	241	> 1000	865
Cc1cc(C)n2nc(-c3ccc(CCCF)cc3)c(CC(=O)N(C)Cc3ccccc3)c2n1	0.3	0	3.98	> 1000	> 1000	> 1000
CCN(CC)C(=O)Cc1c(-c2ccc(OCCF)cc2)nn2c(C)cc(C)nc12 [DPA-714]		0		68	> 1000	408
Cc1cc(C)n2nc(-c3ccc(CCCF)cc3)c(CC(=O)N3CCCCC3)c2n1	2.2	0	3.56	424	> 1000	931
Cc1cc(C)n2nc(-c3ccc(CCCF)cc3)c(CC(=O)N3CCOCC3)c2n1	27	0	2.56			
Cc1cc(C)n2nc(-c3ccc(CCCF)cc3)c(CC(=O)N(C)Cc3ccccn3)c2n1	1.2	0	3.16	270	610	947
Cc1cc(C)n2nc(-c3ccc(CCCF)cc3)c(CC(=O)N(C)Cc3cccnc3)c2n1	2.8	0	2.61	862	> 1000	> 1000
CCCN(C)C(=O)Cc1c(-c2ccc(CCCF)cc2)nn2c(C)cc(C)nc12	0.25	0	3.65	321	> 1000	781
Cc1cc(C)n2nc(-c3ccc(CCCF)cc3)c(CC(=O)N3CCC3)c2n1	32	0	2.73			
Cc1cc(C)n2nc(-c3ccc(CCCF)cc3)c(CC(=O)N3CCCC3)c2n1	26	0	3.04			
CCCN(CCC)C(=O)Cc1c(-c2ccc(CCCF)cc2)nn2c(C)cc(C)nc12	0.26	0	4.39	> 1000	> 1000	> 1000
Cc1cc(C)n2nc(-c3ccc(CCCF)cc3)c(CC(=O)N(C)C)c2n1	15	2	2.68			
Cc1cc(C)n2nc(-c3ccc(CCCF)cc3)c(CC(=O)N(C)CCc3ccccc3)c2n1	1.1	0	4.08	> 1000	> 1000	> 1000
Cc1cc(C)n2nc(-c3ccc(CCCF)cc3)c(CC(=O)NC3CC3)c2n1	17	0	2.69			
